Experiments:
[1] = target: Cyclin-dependent kinase 2 (Homo sapiens, UniProt P24941); test: Inhibition of Cyclin-dependent kinase 2 (CDK2)
Summary of the method: (§1)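 Reaction started with 30–150 ng kinase, run 1 h at 30 °C. Peptides captured on streptavidin plates and counted. IC50 from 6–10 concentrations; ≥3 experiments in duplicate; ± SEM.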

[2] = target: Cyclin-dependent kinase 1 (Homo sapiens, UniProt P06493); test: Inhibition of Cyclin-dependent kinase 1; summary of the method: as §1
[3] = Inhibition of Vascular endothelial growth factor receptor 2; design: species or system Homo sapiens; summary of the method: as §1
[4] = target: Protein kinase C gamma type (Homo sapiens, UniProt P05129); test: Inhibition of Protein kinase C gamma (PKC-gamma)
Summary of the method: (§2)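 Recombinant human PKCα, PKCγ or PKCβII (5–10 mU) phosphorylating histone H1 (0.1 mg/mL) with 33P-ATP, total ATP 10 µM. Buffer 50 mM Hepes pH 7.4 with Triton X-100, CaCl2, Mg acetate, phosphatidylserine and diacylglycerol. Run 40 min at room temperature, stopped with phosphoric acid, then P30 filter counting. IC50 from 6–10 concentrations; ≥3 experiments in duplicate; ± SEM.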

[5] = target: Protein kinase C theta type (Homo sapiens, UniProt Q04759); test: Inhibition of Protein kinase C theta
Protein kinase C theta type, sequence (Q04759 whole entry): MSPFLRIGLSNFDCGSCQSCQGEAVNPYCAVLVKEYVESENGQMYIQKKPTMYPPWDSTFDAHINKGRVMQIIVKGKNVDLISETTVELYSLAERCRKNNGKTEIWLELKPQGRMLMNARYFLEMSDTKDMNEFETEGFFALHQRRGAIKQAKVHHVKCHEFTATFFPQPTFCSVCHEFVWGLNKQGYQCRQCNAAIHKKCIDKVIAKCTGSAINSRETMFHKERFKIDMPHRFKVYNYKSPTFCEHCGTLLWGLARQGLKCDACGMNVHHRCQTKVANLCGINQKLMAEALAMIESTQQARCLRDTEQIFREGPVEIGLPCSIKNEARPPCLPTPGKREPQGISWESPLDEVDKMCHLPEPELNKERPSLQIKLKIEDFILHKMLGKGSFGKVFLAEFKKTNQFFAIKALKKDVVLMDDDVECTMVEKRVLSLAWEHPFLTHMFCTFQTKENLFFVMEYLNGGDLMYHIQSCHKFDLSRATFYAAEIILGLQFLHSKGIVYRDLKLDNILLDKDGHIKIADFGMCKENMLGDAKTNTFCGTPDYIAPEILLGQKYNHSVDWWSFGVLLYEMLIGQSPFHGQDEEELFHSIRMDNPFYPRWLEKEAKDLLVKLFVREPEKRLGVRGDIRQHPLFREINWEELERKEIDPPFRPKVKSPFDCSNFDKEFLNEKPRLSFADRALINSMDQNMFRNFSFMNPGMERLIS
Summary of the method: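 Recombinant human PKCθ (5–10 mU) with histone H1 (0.1 mg/mL) and 33P-ATP, total ATP 10 µM, in 8 mM MOPS pH 7.0, 0.2 mM EDTA, 10 mM Mg acetate. Run 40 min at room temperature, stopped with phosphoric acid, then P30 filter counting. IC50 from 6–10 concentrations; ≥3 experiments in duplicate; ± SEM.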

CaM kinase II = CaM kinase II (Homo sapiens, UniProt Q13557+Q13555+Q13554+Q9UQM7); test: Inhibition of Calcium/calmodulin-dependent protein kinase II; format: protein assay, Rattus norvegicus
[6] = Inhibitory activity against Protein kinase A was determined
[7] = Inhibition of Casein Kinase I; design: species or system Rattus norvegicus; summary of the method: as §1
[8] = target: Protein kinase C beta type (Homo sapiens, UniProt P05771); test: Inhibition of Protein kinase C beta 2
Protein kinase C beta type, sequence (P05771 whole entry): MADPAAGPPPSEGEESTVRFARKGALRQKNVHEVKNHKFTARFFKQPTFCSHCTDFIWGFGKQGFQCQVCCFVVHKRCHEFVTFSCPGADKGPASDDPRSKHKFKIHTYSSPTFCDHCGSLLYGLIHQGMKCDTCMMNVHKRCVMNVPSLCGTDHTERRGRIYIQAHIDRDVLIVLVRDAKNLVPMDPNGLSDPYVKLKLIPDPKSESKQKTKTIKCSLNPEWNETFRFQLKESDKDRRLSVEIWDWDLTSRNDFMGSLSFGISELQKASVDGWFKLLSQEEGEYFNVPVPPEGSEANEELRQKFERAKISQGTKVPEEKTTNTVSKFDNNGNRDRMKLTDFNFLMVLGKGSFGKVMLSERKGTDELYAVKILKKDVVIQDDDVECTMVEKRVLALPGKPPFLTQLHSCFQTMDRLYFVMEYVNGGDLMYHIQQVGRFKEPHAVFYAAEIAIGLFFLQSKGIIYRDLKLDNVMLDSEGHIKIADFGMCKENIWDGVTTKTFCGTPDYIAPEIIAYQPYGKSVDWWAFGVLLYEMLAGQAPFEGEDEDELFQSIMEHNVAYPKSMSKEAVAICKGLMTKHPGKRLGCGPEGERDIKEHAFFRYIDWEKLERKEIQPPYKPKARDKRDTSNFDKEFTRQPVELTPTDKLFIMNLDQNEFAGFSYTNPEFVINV
Summary of the method: as §2, with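 “counting.” for “counting. IC50 from 6–10 concentrations; ≥3 experiments in duplicate; ± SEM.”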

[9] = target: Protein kinase C alpha type (Homo sapiens, UniProt P17252); test: Inhibition of Protein kinase C alpha
Summary of the method: as §2, with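 “counting.” for “counting. IC50 from 6–10 concentrations; ≥3 experiments in duplicate; ± SEM.”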

[10] = target: Glycogen synthase kinase-3 beta (Homo sapiens) (UniProt P49841); test: Inhibition of Glycogen synthase kinase-3beta (GSK3-beta) at 1 uM; conditions: Oryctolagus cuniculus
Glycogen synthase kinase-3 beta (Homo sapiens), sequence (P49841 whole entry, looked up): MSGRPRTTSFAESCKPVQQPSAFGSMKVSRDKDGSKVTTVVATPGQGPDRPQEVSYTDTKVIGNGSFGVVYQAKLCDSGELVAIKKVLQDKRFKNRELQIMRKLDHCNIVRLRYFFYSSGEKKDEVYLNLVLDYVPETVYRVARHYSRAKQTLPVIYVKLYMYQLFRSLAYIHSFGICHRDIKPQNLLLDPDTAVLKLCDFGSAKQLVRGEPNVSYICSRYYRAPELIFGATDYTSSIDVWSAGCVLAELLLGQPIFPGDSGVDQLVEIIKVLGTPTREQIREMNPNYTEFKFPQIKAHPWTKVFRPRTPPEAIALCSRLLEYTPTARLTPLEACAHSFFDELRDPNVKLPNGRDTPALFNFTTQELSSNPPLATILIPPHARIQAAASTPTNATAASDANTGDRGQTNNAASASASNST

Cyclin-dependent kinase 1, sequence (P06493 whole entry): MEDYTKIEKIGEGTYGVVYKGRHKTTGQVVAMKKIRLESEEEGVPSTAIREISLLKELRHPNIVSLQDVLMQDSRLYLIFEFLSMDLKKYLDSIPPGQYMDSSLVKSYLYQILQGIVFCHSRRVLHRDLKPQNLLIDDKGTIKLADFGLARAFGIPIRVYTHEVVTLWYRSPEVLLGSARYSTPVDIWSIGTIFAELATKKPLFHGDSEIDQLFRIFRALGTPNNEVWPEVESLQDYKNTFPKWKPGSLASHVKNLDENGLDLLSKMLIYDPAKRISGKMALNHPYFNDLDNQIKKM

Question: For `O=C1NC(=O)C2=C1c1cn(c3ccccc13)CCOCCOCCOCCn1cc2c2cccnc21` [INDOLYLYLMALEIMIDE 1], which IC50 [1] is on record?
Answer: 2440 nM

Question: And the IC50 [2]?
Answer: 4430 nM

Question: And the IC50 [3]?
Answer: 3560 nM

Question: And the IC50 [4]?
Answer: 1340 nM

Question: And the IC50 [5]?
Answer: 835 nM

Question: What about the IC50 (CaM kinase II) of the same molecule?
Answer: > 10000 nM

Question: And the IC50 [6]?
Answer: > 10000 nM

Question: What about the IC50 [7] of the same molecule?
Answer: > 10000 nM

Question: And the IC50 [8]?
Answer: 46 nM

Question: What about the IC50 [9] of the same molecule?
Answer: 673 nM

Question: For `O=C1NC(=O)C2=C1c1cn(c3ccccc13)CCOCCOCCOCCOCCOCCn1cc2c2ccccc21`, which IC50 [4] is on record?
Answer: 5170 nM

Question: With `O=C1NC(=O)C2=C1c1cn(c3ccccc13)CCOCCOCCOCCOCCn1cc2c2ccccc21` as the molecule, how does the IC50 [4] read?
Answer: 3300 nM

Question: Which IC50 [4] does the source give for `O=C1NC(=O)C2=C1c1cn(c3ncccc13)CCOCCOCCOCCOCCOCCn1cc2c2cccnc21` here?
Answer: > 10000 nM

Question: With `O=C1NC(=O)C2=C1c1cn(c3ccccc13)CCOCCOCCn1cc2c2ccccc21` as the molecule, how does the IC50 [4] read?
Answer: 2730 nM

Question: Which IC50 [4] does the source give for `O=C1NC(=O)C2=C1c1cn(c3ccccc13)CCOCCOCCn1cc2c2cccnc21` here?
Answer: 2670 nM

Question: For `CN1C(=O)C2=C(C1=O)c1cn(c3ccccc13)CCOCCOCCOCCn1cc2c2ccccc21`, which inhibition [10] is on record?
Answer: 54%

Question: Which inhibition [10] does the source give for `CN1C(=O)C2=C(C1=O)c1cn(c3ncccc13)CCOCCOCCn1cc2c2ccccc21` here?
Answer: 51%

Question: With `O=C1NC(=O)C2=C1c1cn(c3ncccc13)CCOCCOCCn1cc2c2cccnc21` as the molecule, how does the IC50 [4] read?
Answer: > 10000 nM

Question: For `O=C1NC(=O)C2=C1c1cn(c3ccccc13)CCOCCOCCOCCn1cc2c2ccccc21` [INDOLYLYLMALEIMIDE 2], which IC50 [1] is on record?
Answer: 992 nM

Question: And the IC50 [2]?
Answer: 1250 nM

Question: And the IC50 [3]?
Answer: 1450 nM

Question: What about the IC50 [4] of the same molecule?
Answer: 1200 nM

Question: And the IC50 [5]?
Answer: 65 nM

Question: And the IC50 [6]?
Answer: > 10000 nM

Question: What about the IC50 [7] of the same molecule?
Answer: > 10000 nM

Question: What about the IC50 [8] of the same molecule?
Answer: 6 nM

Question: And the IC50 [9]?
Answer: 86 nM
